Results as given in the array DNA melting data of Ke et al. (doi:10.1101/2024.01.08.574731).

How the values were obtained:
[1] = folding enthalpy; higher = less favourable; fluorescence melt of hairpins on a sequencing array, two-state fit; settings: sodium 0.088 M
Method in brief: (§1)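 In 50 mM Na-HEPES pH 8.0 containing 25 mM NaCl, hairpins from the library on a sequenced MiSeq flow cell were imaged for Cy3 fluorescence at 2.5 °C steps up to 60 °C, with Cy3 and quencher oligos annealed. After normalisation to pre-quench Cy3 and to control constructs, two-state fits with bootstrapping gave melting temperature and folding enthalpy. Four replicates were combined by inverse-variance weighting, and fitted temperatures were shifted up by 9.35 °C to match UV melts.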

[2] = melting temperature; fluorescence melt of hairpins on a sequencing array, two-state fit, raised by 9.35 °C to match UV melts; settings: sodium 0.088 M
Method in brief: as §1

Sequence	folding enthalpy [1]	Tm [2]
GCTTCGCGAAAGCTGAGC (((..((....))..)))	-14.5 kcal/mol	45.5 °C
GGTCGAGGAAACCCGACC (((((.(....).)))))	-49.6 kcal/mol	54.1 °C
CGGGACGGAAACGTCCG (((.(((....))))))	-12.9 kcal/mol	57.9 °C
GATCTTACTTAAGATC ((((((....))))))	-35.6 kcal/mol	44.1 °C
GCGGCGCGAAAGCTTCGC (((..((....))..)))	-16.8 kcal/mol	54.1 °C
GCCCCACGAAAGTGCGGC (((.(((....))).)))	-29.6 kcal/mol	54.3 °C
GTCAACCGAAAGGTAGAC (((.(((....))).)))	-31.6 kcal/mol	51.5 °C
GTCGCCGAAAGGCGTGAC ((((((....)))..)))	-8.03 kcal/mol	36.3 °C
GGCTGTACGAAAGTAGCC (((..(((....))))))	-27.5 kcal/mol	51.1 °C
GATCATGACCATGATC ((((((....))))))	-41.5 kcal/mol	55.2 °C
GCACACGAAAGTGTTGC ((((((....))).)))	-32.5 kcal/mol	53.8 °C
GATCACCCCCGTGATC ((((((....))))))	-36 kcal/mol	55 °C
GAACGCGAAAGCGATTTC ((((((....)))..)))	-9.14 kcal/mol	32.3 °C
GTCAACGAAAGTTTTGAC ((((((....)))..)))	-17.4 kcal/mol	32.8 °C
GATCGTCAGTACGATC ((((((....))))))	-42.8 kcal/mol	53.7 °C
GTAGTTCGAAAGAAGTAC (((.(((....))).)))	-25 kcal/mol	46 °C
GGTCTACCGAAAGGTACC (((..(((....))))))	-11 kcal/mol	29.1 °C
GATCTTCCACAAGATC ((((((....))))))	-35.2 kcal/mol	41.5 °C
GCTATCGAAAGATGGAGC ((((((....)))..)))	-15.9 kcal/mol	33.6 °C
GTGCTCGGAAACGAACAC (((.(((....))).)))	-35.3 kcal/mol	47.6 °C
GCGTTCGCACGC ((((....))))	-18.8 kcal/mol	56.5 °C
GGAGTGGGAAACCGCTTC (.((.((....)).)).)	-25.7 kcal/mol	38 °C
GTAGTGAAAACTAC (((((....)))))	-22.3 kcal/mol	45.1 °C

Sequence	folding enthalpy [1]	Tm [2]
GGCAAGTCGAAAGACGCC (((..(((....))))))	-18.2 kcal/mol	53.1 °C
GCGGCGCTCCGC ((((....))))	-14.3 kcal/mol	63.4 °C
GATCACGAAAGTGACATC ((((((....)))..)))	-10.1 kcal/mol	30 °C
GATCCGGCAGCGGATC ((((((....))))))	-37.8 kcal/mol	59.4 °C
GGACAACGAAAGTTCTCC (((.(((....))).)))	-22.8 kcal/mol	31.3 °C
GTTGGCGAAAGCCGAAC ((((((....))).)))	-13.8 kcal/mol	50.5 °C
GCTTTAACGAAAGTTAGC (((..(((....))))))	-18.8 kcal/mol	31.9 °C
GCTGGACGAAAGTCAGC (((.(((....))))))	-30.6 kcal/mol	56.1 °C
GCTCGACGAAAGTCCAGC (((.(((....))).)))	-24.1 kcal/mol	44.6 °C
GTATCCCGAAAGGGGTAC (((.(((....))).)))	-38.2 kcal/mol	55.6 °C
GCCGCCACGAAAGTGGGC (((..(((....))))))	-8.39 kcal/mol	54.6 °C
GCAGACGGAAACGTCCGC ((.((((....)))).))	-24 kcal/mol	52.6 °C
GAACCTGGAAACGGGTTC (((((.(....).)))))	-39.3 kcal/mol	50.7 °C
GTCGGAGCGAAAGCTGAC (((..(((....))))))	-22.1 kcal/mol	44.3 °C
GCGGCCGAAAGGCGACGC ((((((....)))..)))	-17.2 kcal/mol	65.9 °C
GGAGCTACGAAAGTATCC (((..(((....))))))	-5.61 kcal/mol	19.7 °C
CCAACGAAAGTTGG (((((....)))))	-25.4 kcal/mol	58 °C
GCACTATCGAAAGATTGC (((..(((....))))))	-17.7 kcal/mol	30.6 °C
GACACGGGAAACCGTATC ((.((((....)))).))	-14.5 kcal/mol	35.2 °C
GCAGCTCGAAAGAGTTGC (((.(((....))).)))	-44.2 kcal/mol	59.6 °C
GCATGCACGAAAGTGTGC (((..(((....))))))	-13.3 kcal/mol	42.5 °C
GCAGCGCGAAAGCCCGGC ((.(.((....)).).))	-17.6 kcal/mol	39.3 °C
GGTGTGCCGAAAGGCACC (((..(((....))))))	-7.6 kcal/mol	49.7 °C

Sequence	folding enthalpy [1]	Tm [2]
GGAACGGGAAACCATTCC ((((.((....)).))))	-30.2 kcal/mol	35.9 °C
GATCCACCTCTGGATC ((((((....))))))	-33 kcal/mol	49 °C
GCTTTCGGAAACGAAGGC ((.((((....)))).))	-35.3 kcal/mol	50.9 °C
GAAGCCGGAAACGACTTC ((((.((....)).))))	-34.4 kcal/mol	46 °C
GATCTCCCTGAGATC ((((((...))))))	-34.7 kcal/mol	55.3 °C
GCCTATCGAAAGATGGC (((.(((....))))))	-30.9 kcal/mol	50.9 °C
GTTCGACGAAAGTCTAAC (((.(((....))).)))	-24.8 kcal/mol	42.5 °C
GGGTGGGGAAACCCATCC ((.((((....)))).))	-34.7 kcal/mol	54.2 °C
GGCTCAGGAAACCGAGCC (((((.(....).)))))	-49.1 kcal/mol	54.5 °C
GTCGCTGGAAACGGTGAC (((.(.(....).).)))	-28.6 kcal/mol	44.2 °C
GCTTCGCGAAAGCAAGGC ((.(.((....)).).))	-12.3 kcal/mol	36.1 °C
GATAGGCGAAAGCCCATC (((.(((....))).)))	-13.8 kcal/mol	37.7 °C
GCGTCTGGAAACGGACGC (((((.(....).)))))	-48.5 kcal/mol	64.3 °C
GACGGCGAAAGCCCTGTC ((((((....)))..)))	-13.6 kcal/mol	38.6 °C
GTAGCTGGAAACAGCTGC (.(((((....))))).)	-26.3 kcal/mol	55.2 °C
GGTTAGCCGAAAGGCACC (((..(((....))))))	-13.5 kcal/mol	41.2 °C
GTCTAACGAAAGTTTGAC (((.(((....))).)))	-36.7 kcal/mol	47.6 °C
GATCAGAGCCCTGATC ((((((....))))))	-36.5 kcal/mol	47.7 °C
GACCCGCGAAAGCGCGTC (((.(((....))).)))	-21.9 kcal/mol	47.8 °C
GTTCCGGGAAACCAGAAC ((((.((....)).))))	-31.7 kcal/mol	38.7 °C
GCAGTGCGAAAGCATGC (((.(((....))))))	-20.4 kcal/mol	58.7 °C
GTGTGAGGAAACTTACGC (.((.((....)).)).)	-17.7 kcal/mol	33.7 °C
GCATGGCGAAAGCTCTGC (((..((....))..)))	-18 kcal/mol	43.2 °C

Sequence	folding enthalpy [1]	Tm [2]
GTTAAGGGAAACCTTAAC (((((((....)))))))	-39.2 kcal/mol	50.5 °C
GCCCCGACGAAAGTCGGC (((..(((....))))))	-4.92 kcal/mol	41.1 °C
GATCCTGGGTAGGATC ((((((....))))))	-33.4 kcal/mol	51.3 °C
AGTCAGAAATGACT (((((....)))))	-18.9 kcal/mol	43.3 °C
GATCTTGGGAAGATC ((((((...))))))	-22.8 kcal/mol	39.7 °C
GTAAGGCCGAAAGGCTAC (((..(((....))))))	-9.55 kcal/mol	33.8 °C
GTCCATGAAAATGGAC ((((((....))))))	-31.7 kcal/mol	62.4 °C
GCTTAGCGAAAGCTCCGC ((..(((....)))..))	-12.8 kcal/mol	36 °C
GAGCCGGGAAACCGACTC (((.(((....))).)))	-42.8 kcal/mol	49.5 °C
GGCTGCGAAAGCATAGCC ((((((....)))..)))	-35.5 kcal/mol	57.1 °C
GCTTTTGAAAAAAAGC ((((((....))))))	-30.5 kcal/mol	50.4 °C
GCAGTCACGAAAGTGTGC (((..(((....))))))	-19.5 kcal/mol	38 °C
GATCTTTGTCAAGATC ((((((....))))))	-33 kcal/mol	39.9 °C
GAAGGAGGAAACTTCTTC ((((.((....)).))))	-35.7 kcal/mol	46.8 °C
GCCGGTGGAAACACCAGC ((.((((....)))).))	-21.5 kcal/mol	48.4 °C
GACACGGCGAAAGCCGTC (((..(((....))))))	-6.25 kcal/mol	32.9 °C
GGATGTGGAAACACATCC (((((((....)))))))	-42.6 kcal/mol	64.5 °C
GGTTGTCCGAAAGGAACC (((..(((....))))))	-14.5 kcal/mol	31.2 °C
GTCGGCGAAAGCCTCGAC ((((((....)))..)))	-14.7 kcal/mol	42.4 °C
GCCCTCGGAAACGAAGGC (((.(((....))).)))	-34.1 kcal/mol	46.6 °C
GATCTACGAATAGATC ((((((....))))))	-24 kcal/mol	36.4 °C
GATCACCAGCGTGATC ((((((....))))))	-43.3 kcal/mol	53.8 °C
GCCTACGAAAGTAACGGC ((((((....)))..)))	-26.5 kcal/mol	44 °C
